A selection: hits, their analogues and other compounds. The true share with any hit is near 4.5%.
TAAR1 antagonist – human TAAR1 antagonists, primary screen, Fluo-8 calcium fluorescence, CHO RD-HGA16 cells; Trace amine-associated receptor 1 (Homo sapiens), Q96RJ0; antagonist; inhibition, % at 3 µM; 360,000 compounds, 1.5% hits;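 active = inhibition above a per-plate cutoff, the mean inhibition of test compounds on that plate plus 3 SD, cut at about 49% in these data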;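 note: 0% = DMSO plus EC80 beta-PEA response and 100% = DMSO alone without agonist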
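System: CHO RD-HGA16 cells bearing hTAAR1. Reagent: EC80 β-phenethylamine stimulus. Schedule: seeding 17-24 h prior, 75-min 37 °C, 30-min RT dye loading. Signal: Fluo-8 intracellular calcium dye fluorescence, real-time kinetic reads. Read-out: % inhibition from peak post-agonist over basal fluorescence ratio. Benchmarks: vehicle wells and EC80 agonist wells. Replicates: n of 1.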
GPR7 antagonist – GPR7 receptor antagonists, primary screen, cell-based, fluorescence, single concentration; 290,000 compounds, 1.1% hits; GPR7-expressing cells, fluorescence antagonist assay; inhibition, % at 4.4 µM; Neuropeptides B/W receptor type 1 (Homo sapiens), P48145; in the data active = inhibition above about 16%, passing the limit was not always enough;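 note: cells stimulated with the agonist NPW; 0% = agonist with vehicle and 100% = vehicle without agonist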
Target sequence (P48145 whole entry, looked up): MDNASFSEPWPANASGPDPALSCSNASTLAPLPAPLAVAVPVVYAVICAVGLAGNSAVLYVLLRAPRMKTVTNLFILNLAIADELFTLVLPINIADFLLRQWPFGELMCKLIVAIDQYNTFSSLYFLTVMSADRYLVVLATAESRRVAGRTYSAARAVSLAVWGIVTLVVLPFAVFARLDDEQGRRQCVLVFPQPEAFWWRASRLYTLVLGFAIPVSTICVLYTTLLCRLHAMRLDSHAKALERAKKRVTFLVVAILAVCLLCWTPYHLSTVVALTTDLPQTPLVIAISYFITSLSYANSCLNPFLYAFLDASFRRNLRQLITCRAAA
TAAR1 ag – human TAAR1 agonists, primary screen, Fluo-8 calcium fluorescence, CHO RD-HGA16 cells; 360,000 compounds, 0.99% hits; activation, % at 3 µM; vehicle wells 0%, saturating PEA agonist 100%;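 active = activation above the mean activation of all test compounds in the run plus 3 SD, cut at about 38% in these data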
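Assay system: CHO-derived RD-HGA16 cells with stable Gα16 and human TAAR1; timing: 17-24 h seeding, 75 min 37 °C dye, 30 min RT; read-out: % activation from peak over basal fluorescence ratio, DMSO-to-PEA scaled; measured by: kinetic Fluo-8 calcium fluorescence; benchmarks: low control DMSO, high control PEA (EC100); doses: 3 µM single concentration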
OX1R antag-1 – antagonists of human orexin 1 receptor (OX1R); Orexin/Hypocretin receptor type 1 (Homo sapiens), O43613; OX1R-expressing cells, FRET antagonist read-out; inhibition, % at 6.6 µM; 330,000 compounds, 1.8% hits; AID 485270, 2010; in the data active = inhibition mostly above about 38%, no sharp cut-off; inactive = mostly below about 40%;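 note: 0% = agonist challenge alone and 100% = reference antagonist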
CHO parental Ca – ATP-evoked calcium signal inhibitors, parental CHO, primary screen, counter-screen for OX1R antagonist project, cell-based, fluorescence, Fluo-8 calcium dye. parental CHO-K1, ATP-induced calcium, Fluo-8 fluorescence. AID 463079, 2010. inhibition, % at 5.6 µM. 330,000 compounds, 0.63% hits;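 active = inhibition above that plate's mean sample inhibition plus 3 SD, cut at about 26% in these data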;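 note: 0% = ATP-challenged DMSO wells and 100% = DMSO wells without ATP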
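test system = CHO parental line | reagent = ATP stimulus | measured by = intracellular calcium via Fluo-8 no-wash fluorescent dye | control set = ATP and no-ATP DMSO wells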
OX1R antag-2 – OX1R (HCRTR1) antagonists, primary screen, fluorescence, CHO/OX1R cells, Fluo-8 calcium, orexin A. Fluo-8 calcium fluorescence. inhibition, % at 5 µM. 330,000 compounds, 0.43% hits;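 active = inhibition above its plate's threshold, mean inhibition of all tested compounds on the plate plus 3 SD, cut at about 37% in these data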;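 note: 0% = orexin A challenge wells and 100% = SB-334867-A antagonist wells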
OX1R HTRF confirm – OX1R (HCRTR1) antagonists, confirmation, cell-based, HTRF; shares compounds with OX1R antag-1; 1,800 compounds, 49% hits; OX1R-expressing cells, HTRF antagonist assay; inhibition, % at 6.6 µM; in the data active = inhibition above about 55%;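 note: CHO cells expressing OX1R stimulated with orexin A at about EC80; 0% = agonist challenge alone and 100% = reference antagonist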
CHO-K1 HTRF cnt – signal inhibition in parental CHO-K1 cells, counter-screen for OX1R antagonist project, cell-based, HTRF; shares compounds with OX1R antag-1; 1,800 compounds, 48% hits; HTRF counterscreen; inhibition, % at 6.6 µM; in the data active = inhibition above about 17%;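 note: 0% = agonist challenge with vehicle and 100% = vehicle alone without agonist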
Numbers without * were called inactive; . = not tested or not shown.

SMILES | TAAR1 antagonist | GPR7 antagonist | TAAR1 ag | OX1R antag-1 | CHO parental Ca | OX1R antag-2 | OX1R HTRF confirm | CHO-K1 HTRF cnt
O=C(CSc1ncnc2c1cnn2-c1ccc(F)cc1)NCc1ccc2c(c1)OCO2 | 1 | 1 | 0 | -2 | -4 | -3 | . | .
CC(C)(C)S(=O)N1Cc2cc(C(=O)O)nc(-c3cccc(-c4cc5ccccc5o4)c3)c2[C@H]1CCO (stereo partly drawn) | -8 | . | 1 | . | . | . | . | .
COc1ccc(C2=NOC(C(=O)Nc3cccc(O)c3)C2)cc1 (stereo not drawn) | -13 | 9 | -1 | 5 | -5 | -3 | . | .
N=c1c(C(=O)NC2CCCC2)cc2c(=O)n3ccccc3nc2n1CCN1CCOCC1 | 4 | -6 | 8 | 102* | -8 | -7 | 35 | 43*
COc1ccc2cc3cc(C(=O)NCCCN4CCOCC4)oc3nc2c1 | -20 | 8 | 0 | 135* | -3 | -13 | 56* | 35*
CC1(c2ccc(OC(F)F)cc2)NC(=O)N(CC(=O)Nc2cccc(S(N)(=O)=O)c2)C1=O (stereo not drawn) | -12 | -13 | 2 | 10 | 5 | -2 | . | .
O=C(CSc1ncnc2nc[nH]c12)c1ccc2ccccc2c1 | 21 | -8 | 23 | 84* | -2 | 23 | 34 | -1
COc1ccc(-c2sc(Nc3ccccc3)n[n+]2-c2ccc(F)cc2)cc1Br | 0 | -2 | 11 | 0 | -14 | -2 | . | .
COC(=O)c1c(NC(=O)c2ccco2)sc2c1C(C(=O)OC)CC2 (stereo not drawn) | -7 | -4 | 2 | 80* | -29 | -1 | 62* | -6
Cc1ccsc1C(=O)Nc1ccc(O)c(-c2nc3ccccc3s2)c1 | -27 | -12 | -1 | 81* | 0 | -6 | 73* | 2
O=C1C(Cl)=C(Nc2ccccc2)C(=O)c2ccccc21 | 2 | -11 | -3 | 40 | 24 | 18 | . | .
O=C(COC(=O)c1ccccc1NCCO)NCCc1ccccc1 | -11 | . | 11 | 7 | -18 | -8 | . | .
CC(=O)c1c(C)n([O-])c2cc(F)c(F)cc2[n+]1=O | -12 | -12 | 2 | 81* | -12 | -2 | 67* | 54*
CN1CCN(/N=C/c2ccc(N(C)c3ccccc3)cc2)CC1 | -17 | 0 | 5 | 4 | -2 | -3 | . | .
COCCNC(=O)C1(C)CCN(C(=O)c2ccc(SC(F)(F)F)cc2)C1 (stereo not drawn) | -18 | . | 3 | . | . | . | . | .
CN(CC(=O)Nc1ccccc1Br)C(=O)c1ccccc1-c1nc2ccccc2s1 | 15 | 13 | 0 | 84* | -22 | 3 | 71* | 4
Cc1ccc2c(c1)C(=O)N(CCCCO)C2=O | 0 | 8 | 11 | 15 | 1 | -10 | . | .
FC(F)(F)c1ccc(Cl)c(-n2c(-c3cc(C4CC4)[nH]n3)n[nH]c2=S)c1 | -6 | -11 | 4 | 5 | -2 | -3 | . | .
Cn1cc(Cl)c(C(=O)N/N=C/c2ccc3c4c(cccc24)CC3)n1 | . | 5 | . | 92* | -25 | -3 | 84* | 11
Cn1c(CNC(=O)CNC(=O)Cc2ccccc2)cc(=O)n(C)c1=O | -23 | -18 | 0 | 11 | 1 | -6 | . | .
COc1ccc(CCNC(=O)C(=O)NCc2ccc(C)cc2)cc1OC | . | -4 | . | 21 | -16 | -20 | . | .
Cc1nn2c(nc1=O)SCC(c1ccccc1)=N2 | 5 | -9 | 6 | 145* | -2 | -15 | 39 | 62*
CCS(=O)(=O)c1ccc(Sc2nncn2C)c([N+](=O)[O-])c1 | -7 | 3 | 4 | 96* | -2 | -1 | 32 | 51*
